Hits are enriched below; roughly 3.4% of the tested compounds scored in any of these assays.
TMEM16A inh = TMEM16A chloride channel inhibitors, primary screen, cell-based, HTS; HEK293 TMEM16A/YFP iodide influx fluorescence, ionomycin; 310,000 compounds, 1.2% hits; normalized B-score (activity score, 25-100; higher = stronger inhibition) at 10 µM; AID 588511, 2011;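 active means ratio plate-corrected score three or more library SD toward inhibition, starting fluorescence score within five deviations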;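 further: score derived from kinetic fluorescence span divided by baseline fluorescence per well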
MC4R ag barr = MC4R agonists recruiting beta-arrestin, primary screen, cell-based, luminescence, agonist arm of biased-ligand search. 360,000 compounds, 0.98% hits. Melanocortin receptor 4 (Homo sapiens), P32245. activation, % at 8.9 µM. U2OS MC4R beta-arrestin complementation; percent of melanotan II response, DMSO zero;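 active means activation above a per-plate cutoff, the mean activation of sample wells on that plate plus 3 SD, cut at about 8% in these data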
MC4R antag cAMP = MC4R antagonists of cAMP signaling, primary screen, cell-based, TR-FRET, antagonist arm of biased-ligand search; Melanocortin receptor 4 (Homo sapiens), P32245; MC4R-expressing cells, MTII-stimulated cAMP, LANCE TR-FRET; inhibition, % at 6.5 µM; 360,000 compounds, 0.48% hits; AID 540295, 2011;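 active means inhibition above its plate's cutoff, the mean of tested wells on that plate plus 3 SD, cut at about 29% in these data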;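 further: 0% = Melanotan II alone and 100% = Melanotan II plus saturating MCL0020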
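Test system: U2OS cells stably expressing human melanocortin 4 receptor (MC4R); also added: Melanotan II challenge; compound: 6.5 µM single dose; timing: 30-min compound preincubation, 1-h Melanotan II challenge, 1-h detection, room temperature; signal: Eu-cAMP/anti-cAMP TR-FRET, emission 671 nm; repeats: one well per compound, no replicates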
ANO1 activ = TMEM16A chloride channel activators or potentiators, primary screen, cell-based, HTS; Anoctamin-1 (Mus musculus), Q8BHY3; HEK293 TMEM16A/YFP-H148Q/I152L, iodide quench fluorescence; hits give low values; B-score at 10 µM; 340,000 compounds, 0.3% hits;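 active means fluorescence-ratio B-score plate-corrected deviation score at least 3 library SD below zero, with starting fluorescence score within 5 deviations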;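 further: channel opened by trigger with iodide after compound preincubation; score built on the fluorescence ratio of max minus min over baseline; more negative score means more quench and so TMEM16A activation or potentiation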
HTR2A ag = mouse Htr2a agonists via beta-arrestin recruitment, primary screen, cell-based, luminescence; 5-hydroxytryptamine receptor 2A (Mus musculus), P35363; CHO-K1 mHTR2A beta-arrestin complementation; percent of 30 µM serotonin response; activation, % at 7.6 µM; 360,000 compounds, 0.66% hits; AID 624169, 2012;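 active means activation above a run cutoff, the mean activation of all tested compounds plus 3 SD, cut at about 14% in these data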;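 further: 0% = plate median of compound wells and 100% = 30 µM serotonin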
Target sequence (P35363 whole entry, looked up): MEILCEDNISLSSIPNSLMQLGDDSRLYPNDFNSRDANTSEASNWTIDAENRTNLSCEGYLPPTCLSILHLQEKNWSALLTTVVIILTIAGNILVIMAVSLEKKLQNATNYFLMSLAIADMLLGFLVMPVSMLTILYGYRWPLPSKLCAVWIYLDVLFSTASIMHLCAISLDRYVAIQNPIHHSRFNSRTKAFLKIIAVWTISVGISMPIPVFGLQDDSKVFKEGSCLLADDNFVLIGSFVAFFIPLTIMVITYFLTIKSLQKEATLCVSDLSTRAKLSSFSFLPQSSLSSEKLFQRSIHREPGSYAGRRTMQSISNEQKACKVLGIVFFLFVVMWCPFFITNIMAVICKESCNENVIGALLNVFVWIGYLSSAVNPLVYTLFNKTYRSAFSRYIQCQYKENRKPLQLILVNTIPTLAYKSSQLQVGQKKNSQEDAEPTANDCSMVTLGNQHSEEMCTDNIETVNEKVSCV
beta cell repl = inducers of MIN6 beta-cell proliferation, primary screen, ATP luminescence, uHTS; MIN6 cells proliferation, ATPlite luminescence, 48 h; cells starved in 0.2% serum; 100% = growth in 10% serum; proliferation, % at 10 µM; 330,000 compounds, 0.29% hits; AID 2380, 2010;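 active means compounds whose signal lies at least 3.5 SD above the mean of all wells on their plate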;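 further: 0% = DMSO-treated cells in low-serum medium and 100% = 10% serum control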
TMEM16A reconf = TMEM16A chloride channel inhibitors, confirmation, cell-based, re-confirmation. AID 652189, 2013. inhibition, % at 10 µM. 2,300 compounds, 39% hits. HEK293 TMEM16A/YFP-H148Q, iodide quench fluorescence; ionomycin added to raise cell calcium. shares compounds with TMEM16A inh;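 active means mean duplicate percent inhibition, scaled so buffer wells are 0 and the reference blocker 100, over three buffer SD above buffer mean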
HEK293 Ca mobil = calcium mobilization in TMEM16A/YFP HEK293 cells, confirmation, counter-screen for TMEM16A inhibitor project; shares compounds with TMEM16A inh; Fluo4 calcium mobilization; calcium response (% of ionomycin), % at 10 µM; 2,300 compounds, 2% hits;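 active means duplicate-averaged calcium signal over 20% of the ionomycin maximum, relative to buffer baseline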;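 further: each well's signal is peak minus trough fluorescence divided by its pre-addition baseline; 0% = buffer wells and 100% = ionomycin wells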
YFP-HEK293 quench = iodide YFP quench changes in parental YFP-HEK293, counter-screen for TMEM16A inhibitor project, cell-based; shares compounds with TMEM16A inh; ionomycin; YFP ratio F(max-min)/F0 at 10 µM; 2,300 tested, under 10 active; AID 652233, 2013;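 active means yellow fluorescent protein signal ratio exceeding the buffer control mean by over 5 SD of those controls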;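 further: ratio is mean of duplicate wells from kinetic YFP trace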
ClC-1 rat inh = ClC-1 chloride channel inhibition, selectivity assay for TMEM16A inhibitor project, cell-based, voltage-dependent ClC-1; shares compounds with TMEM16A inh; CHO ClC-1-YFP, iodide influx fluorescence quench; iodide control reads 0, buffer control 100; ratio percent, % at 10 µM; 2,300 tested, under 10 active; AID 652236, 2013;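 active means duplicate-mean ratio percent above the mean of iodide-only control wells, which defines zero, plus 5 of their SD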;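 further: higher percent means stronger block of ClC-1 iodide influx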
* = called active by the depositor; i = inactive; . = not tested or not shown.

SMILES	TMEM16A inh	MC4R ag barr	MC4R antag cAMP	ANO1 activ	HTR2A ag	beta cell repl	TMEM16A reconf	HEK293 Ca mobil	YFP-HEK293 quench	ClC-1 rat inh
Cn1c(SCc2nc(-c3ccccc3)no2)nnc1-c1ccco1	i	0	1	.	3	0	.	.	.	.
C#CCOCCOCCOCCNc1nc(N2CCN(C(=O)CCCCCCCCCCNC(=O)Cn3cc(CCCCCN)nn3)CC2)nc(N2CCN(C(=O)CCCCCCCCCCNC(=O)[C@@H]([C@H](C)O)n3cc(C)nn3)CC2)n1	i	-2	4	i	-4	-8	.	.	.	.
CC1(C(=O)NS(=O)(=O)c2ccc3ccccc3c2)CCN1C(=O)Cc1ccc(-c2ccccc2)cc1 (centres undefined)	.	0	17	.	6	.	.	.	.	.
COc1cccc(C(=O)/C(C#N)=N/Nc2cccc(-c3ccnc(C)n3)c2)c1	100*	-2	1	i	-5	-3	i	i	-1	-6
N#Cc1c(-c2ccccc2)nc(SCc2cccc(Cl)c2)[nH]c1=O	100*	-2	1	i	-7	-2	83%*	i	-0.99	-19
CCN(Cc1ccncc1)Cc1cn(C)nc1-c1ccc(Oc2ccccc2)cc1	100*	-1	11	i	2	-3	i	i	-1.2	-6
CC(=O)/C(=C/Nc1ccc(Oc2ccccc2)cc1)c1ccccc1	i	-2	5	i	3	-3	.	.	.	.
CCOc1ccc(C(CN2CCOCC2)C(C)=O)cc1OC (centres undefined)	.	.	.	.	-5	.	.	.	.	.
c1ccc2c(c1)OCC(c1csc3ncnc(N4CCCC4)c13)O2 (centres undefined)	25*	0	14	i	-3	-4	20%*	i	-0.96	-12
CCCCCc1cc(O)c2c(C)cc(=O)oc2c1	100*	0	-7	i	-6	-6	16%*	i	-0.97	-8
COc1cc(S(=O)(=O)Nc2ccc(C)cc2)ccc1N=Cc1c(C)[nH]n(-c2ccc(C)cc2)c1=O	i	0	4	i	0	0	.	.	.	.
COc1ccc(CCNC(=O)CCC(=O)N2CCOc3ccc(C)cc32)cc1OC	i	-1	3	i	0	6	.	.	.	.
COc1cccc(C2=CC(c3cccc(OC)c3OC(F)F)n3nnnc3N2)c1 (centres undefined)	100*	5	8	i	9	-5	i	i	-1	-3
CC(C)(C)c1ccc(C(=O)Nc2cccc3ncccc23)cc1	i	1	-1	i	6	0	30%*	i	-1.4	-14
Cc1cc(-c2ccc(C)c(S(=O)(=O)NCCCN3CCN(c4ccccc4)CC3)c2)on1	i	-4	12	i	-9	-5	.	.	.	.
COc1ccc(CNC(=O)CC(C)S(=O)(=O)c2ccc3c(c2)NC(=O)CO3)cc1 (centres undefined)	i	-1	-1	i	6	1	.	.	.	.
C/C(=C\C(=O)c1ccc(Br)cc1)NCc1ccccc1	i	-2	4	i	1	0	.	.	.	.
Cc1cc(C)n(/N=C/c2cccs2)c(=O)c1C#N	i	-2	-4	i	1	0	.	.	.	.
CCn1c(O)c(N=NC(=O)CNC(=O)c2cccnc2)c2ccccc21	.	0	-17	.	3	.	.	.	.	.
COc1ccc(C(CNC(=O)COc2ccccc2C)N2CCCCC2)cc1 (centres undefined)	.	-2	-2	i	3	-2	.	.	.	.
Fc1nc(F)c(F)c(NCCCNc2c(F)c(F)nc(F)c2F)c1F	100*	0	4	i	1	-7	52%*	i	-1	-28
O=[N+]([O-])c1ccc(-c2nnc(-c3ccccc3)c(N3CCOCC3)n2)cc1	i	-2	7	i	4	-3	i	i	-1.2	-14
CC1Sc2ccc(S(=O)(=O)N(C)Cc3ccccc3)cc2NC1=O (centres undefined)	25*	-3	5	i	-3	-3	i	i	-0.82	-10
CCOc1ccc(OCc2ccc(C(=O)OCc3ccccn3)o2)cc1	100*	-2	5	i	2	0	i	i	-1	-4
O=C(COC(=O)c1cccc(F)c1)Nc1cccc(S(=O)(=O)N2CCCCC2)c1	.	0	-1	.	1	.	.	.	.	.
SMILES	TMEM16A inh	MC4R ag barr	MC4R antag cAMP	ANO1 activ	HTR2A ag	beta cell repl	TMEM16A reconf	HEK293 Ca mobil	YFP-HEK293 quench	ClC-1 rat inh
CCOC(=O)CC(=O)CSc1nc2c(sc(=S)n2-c2ccc(C)c(C)c2)c(=O)[nH]1	25*	-2	11	.	6	-3	i	i	-1.1	-12
CC(=O)c1ccc(NC(=O)Nc2cccc(Cl)c2)cc1	25*	-2	-1	i	-9	-3	54%*	i	-1.1	-27
CC(=O)c1cccc(OCC(=O)N(C)CC(=O)NCc2ccco2)c1	.	0	0	i	0	-1	.	.	.	.
CCn1c(=O)n(CC)c2cc(S(=O)(=O)N3CCC(c4ccccc4)CC3)ccc21	100*	0	1	i	-6	-3	i	i	-1.2	-24
O=C(O)c1ccc(S(=O)(=O)NN=Cc2c[nH]c3ccccc23)cc1	.	0	1	.	4	.	.	.	.	.
N#Cc1c(-c2ccccc2)cc(C2CC2)nc1SCC(=O)O	i	-2	22	i	3	0	.	.	.	.
COc1ccc2c(c1)CC/C(=C/c1ccco1)C2=O	i	0	-1	i	0	0	i	i	-1.1	-5

Screens: PubChem BioAssay, several laboratories
